Our source for the IC50 and Apoptosis values is ChEMBL document CHEMBL1143576, “Discovery of 2-arylthiazolidine-4-carboxylic acid amides as a new class of cytotoxic agents for prostate cancer” (J Med Chem, 2005).

pIC50: −log10 of the molar value.

For assay [1], the system named is TSU. Nature of the assay: Antiproliferative activity against prostate cancer TSU-Pr1 cell line using sulforhodamine B(SRB) assay. Conditions: Homo sapiens. The class given is functional, cell-based. The method in brief:
(§1)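 Cells seeded at 1000 to 5000 per well, depending on growth rate, and exposed to a range of concentrations for 96 h, in three to five replicates. Stocks were 5 to 20 mM in DMSO, diluted into complete medium. Endpoint cell number was measured by SRB: 10% trichloroacetic acid fixation, 0.4% SRB stain, absorbance at 540 nm.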

Assay [2] has as its system LNCaP. Nature of the assay: Antiproliferative activity against prostate cancer LNCaP Cell line using sulforhodamine B(SRB) assay. The class given is functional, cell-based. The settings on record: Homo sapiens, Prostate gland. In a few lines: as §1
In assay [3] the test system is PC-3. Description: Antiproliferative activity against prostate cancer PC-3 cell line using sulforhodamine B(SRB) assay. The class given is functional, cell-based, Homo sapiens. The settings on record: Homo sapiens, PC-3; read-out: IC50. The method in brief: as §1
For assay [4], the system named is PPC-1. Nature of the assay: Antiproliferative activity against prostate cancer PPC-1 cell line using sulforhodamine B(SRB) assay. The format is functional, cell-based. The settings on record: Homo sapiens. In a few lines:
as §1

The subject of assay [5] is RH7777. Description: Antiproliferative effect against RH7777 cell line using sulforhodamine B(SRB) assay. The format is functional, cell-based. The settings on record: Rattus norvegicus. The method in brief:
as §1

In assay [6] the test system is DU-145. Description: Antiproliferative activity against prostate cancer DU-145 cell line using sulforhodamine B(SRB) assay. Conditions: Homo sapiens. The format is functional, cell-based. In a few lines: as §1
The subject of assay [7] is PC-3. Nature of the assay: Induction of apoptosis in human PC-3 cell line at 10 uM concentration after 72 hr. The class given is functional. In a few lines: (§2)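 Cells were exposed to compound for 72 h. Cytoplasmic DNA-histone complexes (mono- and oligonucleosomes) were quantified by sandwich ELISA using monoclonal antibodies against DNA and histones. The enrichment factor is the OD405 ratio of treated to untreated cells.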

Assay [8] relates to RH7777. Nature of the assay: Induction of apoptosis in rat RH7777 cell line at 5 uM concentration after 72 hr.
Assay [9] concerns LNCaP. Description: Induction of apoptosis in human LNCaP Cell line at 5 uM concentration after 72 hr. The format is functional. The method in brief: as §2
Assay [10] deals with RH7777. Nature of the assay: Induction of apoptosis in rat RH7777 cell line at 10 uM concentration after 72 hr.
Assay [11] relates to LNCaP. Description: Induction of apoptosis in human LNCaP Cell line at 2 uM concentration after 72 hr. The class given is functional. The method in brief:
as §2

Assay [12] has as its system LNCaP. Description: Induction of apoptosis in human LNCaP Cell line at 10 uM concentration after 72 hr. The class given is functional. In a few lines: as §2
For assay [13], the system named is RH7777 (Rattus norvegicus). Nature of the assay: Induction of apoptosis in rat RH7777 cell line at 2 uM concentration after 72 hr.
Assay [14] has as its system PC-3. Description: Induction of apoptosis in human PC-3 cell line at 2 uM concentration after 72 hr. The class given is functional. The method in brief: as §2
Assay [15] relates to PC-3. Nature of the assay: Induction of apoptosis in human PC-3 cell line at 5 uM concentration after 72 hr. The format is functional. The method in brief:
as §2

Regarding `CCCCCCCCCCCCCCCCCCNC(=O)[C@H]1CSC(c2ccc(F)cc2)N1` (some centres undefined), the pIC50 (in general, the negative decadic logarithm of the IC50, by convention in mol/L) in assay [1] is 5.27; in assay [2] it was 5.72; in assay [3], 5.17; in assay [4], 5.68; in [5], 4.76; in assay [6], 5.24.
As for `CCCCCCCCCCCCCCCCCCNC(=O)[C@H]1CSC(c2ccc(Br)cc2)N1` (some centres undefined), the pIC50 in assay [1] is 4.74; in assay [2], 5.29; in [3], 4.76; in assay [4], 5.43; in assay [5], < 4.70; in assay [6], 4.86.
Regarding `CCCCCCCCCCCCCCCCCCNC(=O)[C@H]1CSC(CCCCCCCCCCCC)N1` (some centres undefined), the negative logarithm of the IC50 (pIC50) is 4.97 in assay [1]; 4.92 in assay [2]; 4.82 in assay [3]; 4.89 in [4]; ~4.70 in [5]; 5.05 in [6].
For the compound `CCCCCCCCCCCCCCCCCCNC(=O)[C@H]1CSC(c2ccc(C)cc2)N1` (some centres undefined), the negative-log IC50 (pIC50) was 5.10 in assay [1]; 5.72 in assay [2]; 4.89 in assay [3]; 5.72 in assay [4]; < 4.70 in assay [5]; 4.98 in assay [6].
For `CCCCCCCCCCCCCCCCCCNC(=O)c1csc(-c2ccccc2)n1`, the pIC50 in assay [1], in assay [2], in assay [3], in [4], in assay [5] and in [6] was < 4.70 in each case.
In the case of `CCCCCCCCCCCCCCCCCCNC(=O)[C@H]1CSC(Cc2ccccc2)N1` (some centres undefined), the pIC50 was 4.95 in assay [1]; 5.36 in [2]; 4.79 in assay [3]; 5.40 in assay [4]; < 4.70 in [5]; 4.82 in assay [6].
With `CCCCCCCCCCCCCCCCCCNC(=O)[C@H]1CSC(c2ccc([N+](=O)[O-])cc2)N1` (some centres undefined), the negative logarithm of the IC50 (pIC50) in assay [1] is 4.80; in [2], 5.08; in assay [3], ~4.70; in assay [4], 4.82; in assay [5] it was ~4.70; in assay [6], 4.82.
As to `CCCCCCCCCCCCCCCCCCNC(=O)[C@H]1CSC(c2cccnc2)N1` (some centres undefined), the negative-log IC50 (pIC50) in assay [1] was 5.11; in [2], 5.44; in assay [3] it was 5.04; in assay [4] it was 5.54; in assay [5] it was 4.98; in assay [6], 5.12.
For `CCCCCCCCCCCCCCCCCCNC(=O)[C@H]1CSC(c2ccccc2)N1S(C)(=O)=O` (some centres undefined), the negative logarithm of the IC50 (pIC50) in [1], in [2], in [3], in assay [4], in assay [5] and in assay [6] was < 4.70 each time.
`CCCCCCCCCCCCCCCCCCNC(=O)[C@H]1CSC(c2cc(F)cc(F)c2)N1` (some centres undefined): the pIC50 in assay [1] is < 4.70; in [2], 4.95; in assay [3], < 4.70; in [4] it was 4.97; in assay [5], < 4.70; in assay [6], < 4.70.
Turning to `CCCCCCCCCCCCCCCCCCNC(=O)[C@H]1CSC(c2ccc(N(C)C)cc2)N1` (some centres undefined), the pIC50 in assay [1] was 5.52; in assay [2], 5.80; in assay [3], 5.22; in [4] it was 5.96; in [5], < 4.70; in assay [6], 5.28.
For the compound `CCCCCCCCCCCCCCCCCCNC(=O)[C@H]1CSC(c2c(Cl)cccc2Cl)N1` (some centres undefined), the pIC50 in assay [1] was 4.70; in [2], 4.88; in assay [3], < 4.70; in assay [4] it was 4.77; in assay [5] it was < 4.70; in [6], < 4.70.
Take `CCCCCCCCCCCCCCCCCCNC(=O)[C@H]1CSC(c2ccccc2)N1C(C)=O` (some centres undefined): the pIC50 in [1] was < 4.70; in assay [2], 4.79; in assay [3], ~4.70; in [4] it was 4.90; in [5], < 4.70; in [6], ~4.70.
For the compound `CCCCCCCCCCCCCCCCCCNC(=O)[C@H]1CSC(c2cccc(O)c2)N1` (some centres undefined), the pIC50 was 5.40 in assay [1]; 5.77 in assay [2]; 5.17 in assay [3]; 5.92 in assay [4]; 4.51 in [5]; 5.24 in assay [6].
As to `CCCCCCCCCCCCCCCCCCNC(=O)[C@H]1CSC(C2CCCCC2)N1` (some centres undefined), the pIC50 in assay [1] was < 4.70; in assay [2] it was 4.89; in assay [3] it was < 4.70; in assay [4], 5.03; in [5], < 4.70; in [6], < 4.70.
With `CCCCCCCCCCCCCCCCCCNC(=O)[C@H]1CSC(c2ccc(F)c(Br)c2)N1` (some centres undefined), the pIC50 was 4.85 in [1]; 5.52 in assay [2]; 4.87 in [3]; 5.33 in assay [4]; 4.70 in assay [5]; 4.95 in assay [6].
With `CCCCCCCCCCCCCCCCCCNC(=O)[C@H]1CSC(c2ccc(C#N)cc2)N1` (some centres undefined), the pIC50 is < 4.70 in assay [1]; 5.23 in assay [2]; < 4.70 in assay [3]; 5.30 in [4]; < 4.70 in [5]; < 4.70 in assay [6].
As to `CCCCCCCCCCCCCCCCCCNC(=O)[C@H]1CSC(c2c[nH]c3ccccc23)N1` (some centres undefined), the pIC50 in assay [1] is 5.36; in assay [2], 5.68; in assay [3] it was 4.94; in assay [4], 5.89; in assay [5] it was < 4.70; in assay [6] it was 5.05.
Take `CCCCCCCNC(=O)[C@H]1CSC(c2ccccc2)N1` (some centres undefined): the negative logarithm of the IC50 (pIC50) in [1] was 4.55; in assay [2] it was 4.91; in [3], 4.41; in assay [4], 4.46; in assay [5], 4.28; in [6] it was 4.35.
Turning to `CCCCCCCCCCCCCCCCCCNC(=O)[C@H]1CSC(c2ccc(-c3ccccc3)cc2)N1` (some centres undefined), the pIC50 in assay [1], in [2], in [3], in assay [4], in assay [5] and in [6] was < 4.70 each time.
For the compound `CCCCCCCCCCCCCCCCCCNC(=O)[C@H]1CSC(c2ccc(OC)cc2)N1` (some centres undefined), the pIC50 in assay [2] was 5.68; in assay [3], ~4.70; in assay [4], 5.82; in assay [5], < 4.70; in assay [6], 5.06.
In the case of `CCCCCCCCCCCCCCCCCCNC(=O)[C@H]1CSC(c2ccoc2)N1` (some centres undefined), the pIC50 is 5.38 in [1]; 5.77 in assay [2]; 5.09 in [3]; 5.96 in assay [4]; 4.98 in assay [5]; 5.18 in assay [6].
Regarding `CCCCCCCCCCCCCCCCCCNC(=O)[C@H]1CSC(c2ccc(OC)c(OC)c2)N1` (some centres undefined), the pIC50 in assay [1] is 5.62; in assay [2], 6.07; in assay [3], 5.28; in assay [4], 6.24; in [5] it was 4.99; in assay [6], 5.35.
Regarding `CCCCCCCCCCCCCCCCCCNC(=O)[C@H]1CSC(c2cc(OC)c(OC)c(OC)c2)N1` (some centres undefined), the pIC50 in assay [1] is 5.62; in [2], 6.09; in assay [3], 5.40; in assay [4] it was 6.32; in [5], 4.94; in assay [6], 5.41.
Regarding `CCCCCCCCCCCCCCCCCCNC(=O)[C@H]1CSC(c2ccc(NC(C)=O)cc2)N1` (some centres undefined), the pIC50 in [1] is 6.03; in assay [2], 5.89; in assay [3], 5.25; in assay [4], 6.26; in assay [5] it was 4.68; in assay [6] it was 5.51.
Take `CCCCCCCCCCCCCCNC(=O)[C@H]1CSC(c2ccccc2)N1.Cl` (some centres undefined): the Apoptosis was 54 in [7]; 3.2 in assay [8]; 75.4 in assay [9]; 2.5 in assay [10]; 14.1 in assay [11]; 80.7 in assay [12]. For the same compound, the Apoptosis came to 2.6 in assay [13], 1.8 in assay [14] and 18.7 in [15]. For the same compound, the pIC50 in [1] was 5.70; in assay [2] it was 5.85; in [3], 5.52; in assay [4], 5.89; in assay [5], 5.47; in [6], 5.62.
Consider `CC(=O)O[C@H]1C(=O)[C@@]2(C)[C@H]([C@H](OC(=O)c3ccccc3)[C@]3(O)C[C@H](OC(=O)[C@H](O)[C@@H](NC(=O)c4ccccc4)c4ccccc4)C(C)=C1C3(C)C)[C@]1(OC(C)=O)CO[C@@H]1C[C@@H]2O` [PACLITAXEL], for which the pIC50 is 8.68 in assay [1]; 8.70 in [2]; 8.47 in assay [3]; 8.47 in assay [4]; 8.57 in [6].
